From ChEMBL document CHEMBL3808312, “Bioactive Constituents of Glycyrrhiza uralensis (Licorice): Discovery of the Effective Components of a Traditional Herbal Medicine” (J Nat Prod, 2016) come the findings set out here.

Data set [1] concerns RAW264.7. Put plainly: Antiinflammatory activity in mouse RAW264.7 cells assessed as inhibition of LPS-induced nitric oxide production at 10 uM after 24 hrs by Griess assay. It is filed as functional. In outline:
(§1)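 RAW264.7 cells plated at 1.2 × 10^5/well in RPMI1640 and co-treated with compound and 1 μg/mL LPS for 24 h. Nitrite in medium read with Griess reagent (sulfanilamide/naphthylethylenediamine, phosphoric acid) after 15 min at 37 °C, absorbance 540 nm. […] Curcumin positive control.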

Data set [2] has as its system RAW264.7. Put plainly: Antiinflammatory activity in mouse RAW264.7 cells assessed as inhibition of LPS-induced nitric oxide production after 24 hrs by Griess assay. The format is functional, cell-based. As to conditions: RAW264.7, 24 h. In outline: as §1
Data set [3] concerns the target T1, Tyrosine-protein phosphatase non-receptor type 1 (Homo sapiens) (UniProt P18031).
T1 sequence (whole entry): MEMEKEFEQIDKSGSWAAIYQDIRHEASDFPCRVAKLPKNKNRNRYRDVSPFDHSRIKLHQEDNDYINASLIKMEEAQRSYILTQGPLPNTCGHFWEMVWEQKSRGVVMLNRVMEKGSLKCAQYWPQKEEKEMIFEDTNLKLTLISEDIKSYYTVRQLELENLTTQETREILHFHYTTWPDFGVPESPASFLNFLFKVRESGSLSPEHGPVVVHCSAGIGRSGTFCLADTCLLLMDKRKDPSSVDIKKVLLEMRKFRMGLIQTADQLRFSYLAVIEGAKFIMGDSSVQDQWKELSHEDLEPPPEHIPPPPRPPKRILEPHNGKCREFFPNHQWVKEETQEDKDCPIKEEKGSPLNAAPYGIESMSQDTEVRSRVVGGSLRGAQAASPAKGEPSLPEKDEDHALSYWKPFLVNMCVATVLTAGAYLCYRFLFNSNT
Put plainly: Inhibition of recombinant human PTP1B assessed as hydrolysis of p-nitrophenyl phosphate at 25 uM after 30 mins relative to control.

The target in data set [4] is T1, Tyrosine-protein phosphatase non-receptor type 1 (Homo sapiens). The settings on record: 5 uM.
Data set [5] concerns Influenza A virus. Put plainly: Antiviral activity against Influenza A virus A/WSN/33(H1N1) infected in MDCK cells at 100 uM preincubated with virus for 15 mins followed by cells addition measured at 36 hrs post infection. It is filed as functional, A/WSN/1933(H1N1). In outline: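 MDCK canine kidney cells grown in DMEM and infected with influenza A/WSN/33 (H1N1). Compounds screened at 100 μM. Oseltamivir phosphate served as the positive control.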

In data set [6] the target is T2, Nuclear factor erythroid 2-related factor 2 (Homo sapiens) (UniProt Q16236).
T2 sequence (whole entry): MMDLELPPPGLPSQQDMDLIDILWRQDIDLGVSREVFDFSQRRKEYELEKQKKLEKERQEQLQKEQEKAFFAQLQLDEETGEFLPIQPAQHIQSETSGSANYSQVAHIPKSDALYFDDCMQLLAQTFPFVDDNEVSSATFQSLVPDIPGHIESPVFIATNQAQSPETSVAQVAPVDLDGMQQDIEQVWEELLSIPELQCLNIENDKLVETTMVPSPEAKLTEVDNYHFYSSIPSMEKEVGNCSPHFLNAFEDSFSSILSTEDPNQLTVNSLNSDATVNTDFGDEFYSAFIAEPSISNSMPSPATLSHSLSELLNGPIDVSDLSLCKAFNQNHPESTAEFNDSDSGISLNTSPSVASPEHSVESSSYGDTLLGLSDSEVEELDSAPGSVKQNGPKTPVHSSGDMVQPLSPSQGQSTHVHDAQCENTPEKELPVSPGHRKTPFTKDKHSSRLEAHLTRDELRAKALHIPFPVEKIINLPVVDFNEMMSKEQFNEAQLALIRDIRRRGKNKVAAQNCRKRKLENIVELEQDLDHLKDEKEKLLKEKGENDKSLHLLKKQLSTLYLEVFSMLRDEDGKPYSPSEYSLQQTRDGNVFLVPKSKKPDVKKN
Put plainly: Activation of NRF2 transcription in human HepG2C8 cells at 10 uM after 6 hrs by luciferase reporter gene assay relative to control. The format is cell-based. The procedure, abridged: (§2)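 Luciferase reporter in HepG2C8 cells, which are HepG2 stably transfected with an Nrf2 luciferase reporter and grown in MEM. Screened at 10 μM, with dose-response over 2.5−40 μM. Activity expressed as fold of control. tBHQ positive control.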

The target in data set [7] is T2, Nuclear factor erythroid 2-related factor 2 (Homo sapiens). Briefly: Activation of NRF2 transcription in human HepG2C8 cells after 6 hrs by luciferase reporter gene assay. The format is cell-based. In outline:
as §2

Data set [8] has as its system HepG2. Briefly: Toxicity in human HepG2 cells at 20 to 40 uM. It is filed as cell-based. As to conditions: hepg2, 40 µM.
Data set [9] addresses T2, Nuclear factor erythroid 2-related factor 2 (Homo sapiens). Briefly: Inhibition of NRF2 transcription in human HepG2C8 cells at 10 uM after 6 hrs by luciferase reporter gene assay relative to control. The format is cell-based. The procedure, abridged:
as §2

The test system of data set [10] is HepG2. Put plainly: Cytotoxicity against human HepG2 cells assessed as reduction in cell viability after 24 hrs by MTS assay. It is filed as functional, cell-based. The settings on record: HepG2, 24 h. The procedure, abridged:
(§3)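 Cells seeded at 5 × 10^3/well and cultured overnight, then exposed to compounds for 24 h. Viability read by MTS. Media: SW480 in RPMI1640, A549 in DMEM, MCF7 in MEM. […] Irinotecan positive control.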
(In general: Formazan colour is commonly taken as a measure of viable cells.)

The subject of data set [11] is SW480. Briefly: Cytotoxicity against human SW480 cells assessed as reduction in cell viability after 24 hrs by MTS assay. As to conditions: SW480, 24 h. The format is functional, cell-based. In outline: as §3
Data set [12] has as its system A549. Put plainly: Cytotoxicity against human A549 cells assessed as reduction in cell viability after 24 hrs by MTS assay. The format is functional, cell-based. The settings on record: A549, 24 h. The procedure, abridged:
as §3

Data set [13] relates to MCF7. Briefly: Cytotoxicity against human MCF7 cells assessed as reduction in cell viability after 24 hrs by MTS assay. It is filed as functional, cell-based. The settings on record: MCF7, 24 h. In outline: as §3
Data set [14] addresses T3, Tyrosine-protein phosphatase non-receptor type 1 (Homo sapiens, UniProt P18031).
T3 sequence (P18031 whole entry): T1 sequence (whole entry)
Briefly: Inhibition of recombinant human PTP1B assessed as hydrolysis of p-nitrophenyl phosphate.

Data set [15] concerns MDCK. Put plainly: Cytotoxicity against MDCK cells after 36 hrs. It is filed as cell-based, Canis lupus familiaris. The settings on record: dog.
Data set [16] concerns the target T4, Acetylcholinesterase (Homo sapiens, UniProt P22303). Briefly: Inhibition AChE (unknown origin) using ATCI as substrate assessed as hydrolysis of ATCI after 10 mins measured every 1 min for 10 times.
Data set [17] deals with T4, Acetylcholinesterase. Briefly: Inhibition AChE (unknown origin) using ATCI as substrate assessed as hydrolysis of ATCI at 25 uM measured every 1 min for 10 times. The procedure, abridged:
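Commercial AChE (added as 0.025 U/mL solution) in Tris-HCl (30 mM, pH 8.0) with DTNB (added as 0.26 mM) and ATCI substrate (added as 0.2 mM); 200 μL mixture at room temperature. Thiocholine release read at 405 nm every min, 10 reads; linear slope taken as rate. Screening at 25 μM; galanthamine positive control.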

The test system of data set [18] is SW480. Put plainly: Inhibition of NFkappaB transcription in human SW480 cells at 10 uM by luciferase reporter gene assay. It is filed as cell-based. In outline:
(§4)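 SW480 cells (RPMI1640) stably transfected with an NF-κB luciferase reporter. […] MG132 positive control.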
(In general: A reporter such as luciferase makes a cellular process visible.)

Data set [19] in a line: (§5) Inhibition of NFkappaB transcription in human SW480 cells at by luciferase reporter gene assay. The format is cell-based. In outline:
as §4

In data set [20] the test system is SW480. The description is as §5. The format is cell-based. In outline:
as §4

Each structure is given as a SMILES string. Activity calls are given as the source filed them. No cut-off for these calls is given here.

T4 sequence (P22303 whole entry): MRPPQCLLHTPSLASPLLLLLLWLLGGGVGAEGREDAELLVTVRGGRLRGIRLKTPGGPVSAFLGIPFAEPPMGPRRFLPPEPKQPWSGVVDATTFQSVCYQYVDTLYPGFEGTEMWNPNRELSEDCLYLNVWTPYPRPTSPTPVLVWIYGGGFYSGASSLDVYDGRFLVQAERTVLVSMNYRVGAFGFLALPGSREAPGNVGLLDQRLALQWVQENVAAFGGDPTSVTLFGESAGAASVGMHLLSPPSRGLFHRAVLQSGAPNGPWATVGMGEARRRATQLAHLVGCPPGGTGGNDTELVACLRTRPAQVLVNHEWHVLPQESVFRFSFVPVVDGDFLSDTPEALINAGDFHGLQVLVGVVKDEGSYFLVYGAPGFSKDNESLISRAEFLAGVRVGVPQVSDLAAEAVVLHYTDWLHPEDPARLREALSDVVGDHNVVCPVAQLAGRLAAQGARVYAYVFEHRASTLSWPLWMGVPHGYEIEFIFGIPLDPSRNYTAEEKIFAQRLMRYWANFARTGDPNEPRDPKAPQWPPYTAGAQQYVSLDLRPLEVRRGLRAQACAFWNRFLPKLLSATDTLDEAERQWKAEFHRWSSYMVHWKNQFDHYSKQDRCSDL

In the case of `COc1c(-c2ccc(O)c(CC=C(C)C)c2)oc2cc(O)cc(O)c2c1=O`, the inhibition at 10 µM in data set [1] (RAW264.7, 24 h) is > 50%. Besides, the IC50 in data set [2] was 12.1 µM. In data set [3], the inhibition turned out to be 85%.
In data set [4], `C[C@H]1[C@H](C)CC[C@]2(C(=O)O)CC[C@]3(C)C(=CC[C@@H]4[C@@]5(C)CC[C@H](O)C(C)(C)[C@@H]5CC[C@]43C)[C@H]12` registered an inhibition of 45%.
As for `CC(C)=CCc1c(O)cc2occ(-c3ccc(O)cc3O)c(=O)c2c1O` [UNCINANONE A], the results for the Activity in data set [5], in data set [7] and in [8] were >30%, “Dose-dependent effect” and “Toxic”, respectively. In data set [6], this molecule returned a fold change (FC) of 6.68.
The molecule `COc1c2c(cc3c1CCC(C)(C)O3)OC[C@@H](c1ccc(O)c(CCC(C)(C)O)c1O)C2` displayed an inhibition in [9] of 76%.
As for `CC(C)=CCc1cc(-c2coc3cc(O)c(CC=C(C)C)c(O)c3c2=O)cc(O)c1O`, the half-maximal inhibitory concentration (IC50) in data set [10] was 4.4 µM; in data set [11], 6.5 µM; in data set [12], 6.4 µM; in data set [13], 6.6 µM; in data set [14], 3 µM. In addition, the inhibition in [3] is > 95%. The Activity result in data set [15] is “Toxic”.
Turning to `COc1c(CC=C(C)C)c(O)cc2c1C[C@H](c1ccc(O)c(CC=C(C)C)c1O)CO2` [LICORICIDIN], the concentration for half-maximal inhibition (IC50) came to 15.5 µM in data set [16]; 0.3 µM in data set [10]; 7.1 µM in data set [11]; 6.9 µM in data set [12]; 5.2 µM in [13]. Besides, the inhibition in data set [17] is 82%; in data set [3], > 95%. The Activity result in [15] is reported as “Toxic”.
`CC(C)=CCc1c(O)ccc(-c2coc3cc(O)c(CC=C(C)C)c(O)c3c2=O)c1O`: the values for the inhibition in data set [17] and in [3] were 71% and > 95%, respectively. Besides, the IC50 in data set [10] amounted to 1.1 µM; in data set [11], 6.4 µM; in [12] it was 7.1 µM; in data set [13] it was 6 µM; in [14], 0.4 µM. Also, in data set [15], the Activity result is listed as “Toxic”.
For `COc1cc2oc(-c3ccc(O)cc3O)cc2c(OC)c1CC=C(C)C`, in data set [5], the Activity is reported as >30%. Besides, in data set [1], the inhibition result is “inactive”. For the same molecule, the inhibition in data set [3] was > 90%.
For `COc1cc(O)cc2c1[C@@H]1Oc3c(ccc4c3C=CC(C)(C)O4)[C@@H]1CO2`, the values for the inhibition in data set [18] and in data set [20] were > 30% and “Dose-dependent effect”, respectively. This molecule registered a half-inhibitory concentration (IC50) in data set [19] of 25.8 µM.

As usually defined, the inhibition is how much of the control response was suppressed. As a reminder, the IC50 is the concentration that gives 50% inhibition.
